Active and inactive are the calls of the source.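 How the source made its calls, unless noted: active means viability at or below 30% in both replicate assays; inconclusive means viability at or below 30% in just one of the two assays; inactive means the rest.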
Legend:
[1] = Her2 expression decrease, cell viability multiplex – SKBR3 breast tumor cells, AlphaScreen, ATP viability, primary screen (AID 461;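 active means Her2 level under about 52% in both replicate screens, with viability over 70% of control, limit read from the data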;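 on Her2 level: lower value means less Her2 protein in the cells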;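 on viability: percent of carrier control wells set as 100% viability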); conditions: SKBR3 Her2 protein level, 18-24 h, measured here: SKBR3 viability, ATP luminescence, at 10 µM
[2] = molecular target: Receptor tyrosine-protein kinase erbB-2 (Homo sapiens) (UniProt P04626); test: as above; conditions: 18-24 h, at 10 µM, stronger effect = lower value
[3] = reduced viability of SK-BR-3 breast cancer cells – cell-based, 24 h, human, pilot screen (AID 572;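 active means viability at or below 10% of carrier control in both of two separate runs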;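 further: compound exposure lasted between 18 and 24 h rather than exactly 24 h; 100% = carrier-treated control wells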); conditions: SK-BR-3 viability, CellTiter-Glo luminescence, at 10 µM, stronger effect = lower value
[4] = HUVEC growth inhibition – cell-based, human, primary screen (AID 575); conditions: HUVEC proliferation, CellTiter-Glo luminescence, 72 h; at 10 µM; stronger effect = lower value;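 further: 100% = median of untreated cell wells with 0.1% DMSO on each plate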
Procedure, shortened: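 Assay system: Primary human umbilical vein endothelial cells | Quantity: 1250 cells per well | Medium: Supplemented EBM, 2% fetal bovine serum | Detection: CellTiter-Glo luminescence measuring cellular ATP | Read-out: % viability vs DMSO wells | Plate: Collagen-coated 384-well format | Times: 72 h exposure, 37 °C, 5% CO2, 30 min RT equilibration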

[5] = H69AR cell proliferation blockers – human, duplicate replicates, primary screen (AID 580;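 active means viability at or under a set limit in both replicates, limit being median viability minus 3 SD, cut at about 48% in these data, passing the limit was not always enough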;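 further: 100% = mean luminescence of untreated wells and 0% = no signal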); conditions: H69AR lung tumor cells viability, ATP luminescence, 72 h; at 10 µM; stronger effect = lower value
[6] = MRP1 drug-resistance reversers in H69AR cells – cell-based, doxorubicin co-treatment, pilot screen (AID 601;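 active means viability loss from added drug above about 55%, and viability with drug at most 40%, in both replicates, limit read from the data, passing the limit was not always enough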); conditions: CellTiter-Glo, 72 h, at 10 µM; for differential viability (reversal): stronger effect = higher value
[7] = yeast transport mutant growth inhibition pilot in 384-well plates, post-Golgi transport modulator project (AID 636; in the data active means inhibition above about 31%); conditions: absorbance 615 nm, about 18 h, stronger effect = higher value
[8] = growth suppression of yeast trafficking mutant, preliminary HTS, modulators of trafficking downstream of Golgi apparatus project, 1536-format plate, OD 615 nm (AID 637; in the data active means inhibition above about 30%); conditions: yeast transport mutant growth, absorbance 615 nm, 18 h; stronger effect = higher value
[9] = H69AR cells + 2 uM doxorubicin, measured here: viability with 2 uM doxorubicin, stronger effect = lower value
[10] = H69AR cells, compound alone cytotoxicity

Receptor tyrosine-protein kinase erbB-2 (Homo sapiens), sequence (P04626 whole entry, looked up): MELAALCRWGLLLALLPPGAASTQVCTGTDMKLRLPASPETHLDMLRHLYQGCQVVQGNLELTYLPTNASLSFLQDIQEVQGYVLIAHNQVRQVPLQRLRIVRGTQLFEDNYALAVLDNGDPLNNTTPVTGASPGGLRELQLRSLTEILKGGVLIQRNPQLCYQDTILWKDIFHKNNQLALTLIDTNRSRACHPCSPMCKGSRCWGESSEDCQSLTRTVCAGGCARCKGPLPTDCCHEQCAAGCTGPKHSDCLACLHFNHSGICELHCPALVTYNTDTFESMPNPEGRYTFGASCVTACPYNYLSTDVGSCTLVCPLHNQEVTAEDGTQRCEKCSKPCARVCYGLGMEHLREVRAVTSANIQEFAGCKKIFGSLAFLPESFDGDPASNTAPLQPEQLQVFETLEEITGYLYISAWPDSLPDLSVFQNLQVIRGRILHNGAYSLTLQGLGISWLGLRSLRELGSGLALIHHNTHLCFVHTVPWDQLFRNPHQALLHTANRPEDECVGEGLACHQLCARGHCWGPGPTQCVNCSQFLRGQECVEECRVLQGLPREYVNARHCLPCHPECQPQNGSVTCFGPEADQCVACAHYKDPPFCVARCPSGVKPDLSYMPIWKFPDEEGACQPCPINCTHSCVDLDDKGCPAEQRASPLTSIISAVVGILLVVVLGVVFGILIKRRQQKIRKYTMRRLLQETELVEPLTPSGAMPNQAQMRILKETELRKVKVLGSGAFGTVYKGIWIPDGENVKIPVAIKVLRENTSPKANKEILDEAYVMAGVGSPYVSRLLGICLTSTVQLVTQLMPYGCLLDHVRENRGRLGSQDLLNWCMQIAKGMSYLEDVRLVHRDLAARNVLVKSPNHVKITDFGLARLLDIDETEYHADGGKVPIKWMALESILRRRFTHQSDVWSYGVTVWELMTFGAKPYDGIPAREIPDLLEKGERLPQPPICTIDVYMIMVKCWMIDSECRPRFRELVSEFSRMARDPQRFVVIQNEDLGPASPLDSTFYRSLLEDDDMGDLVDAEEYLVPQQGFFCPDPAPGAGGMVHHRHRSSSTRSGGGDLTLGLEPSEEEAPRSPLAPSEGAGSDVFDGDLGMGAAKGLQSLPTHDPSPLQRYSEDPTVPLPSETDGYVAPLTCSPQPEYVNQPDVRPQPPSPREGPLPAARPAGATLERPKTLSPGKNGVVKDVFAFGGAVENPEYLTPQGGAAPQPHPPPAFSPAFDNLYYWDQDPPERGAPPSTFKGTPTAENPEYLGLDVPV

| SMILES | viability [1] [%] | Her2 level [2] | viability [3] | viability [4] | viability [5] | differential viability (reversal) ([6]; H69AR cells + 2 uM doxorubicin) | viability [6, 9] [%] | viability [6, 10] [%] | inhibition [7] | inhibition [8] |
| --- | --- | --- | --- | --- | --- | --- | --- | --- | --- | --- |
| CC(=O)Nc1ccn(-c2ccccc2)n1 | 83 | 105% (inactive) | 83% (inactive) | 97.9% (inactive) | 93.6% (inactive) | -4.04% (inactive) | 97.6 | 93.6 | 0% (inactive) | -6.77% (inactive) |
| O=C(CN1C(=O)CCSc2ccccc21)Nc1ccc2c(c1)OCO2 | 124 | 85.5% (inactive) | 124% (inactive) | 97.6% (inactive) | 103% (inactive) | 0.09% (inactive) | 103 | 103 | -2.5% (inactive) | -4.13% (inactive) |
| COc1ccccc1-c1cc(C(=O)Nc2cc(C)nn2-c2ccccc2)no1 | 89 | 81.5% (inactive) | 89% (inactive) | 61% (inactive) | 15.5% (active) | -33.6% (inactive) | 49.1 | 15.5 | 7.84% (inactive) | -3.11% (inactive) |
| O=C(Cn1ncc2c(=O)oc3ccccc3c21)Nc1nc2ccccc2s1 | 113 | 102% (inactive) | 113% (inactive) | 97.2% (inactive) | 102% (inactive) | 7.33% (inactive) | 94.9 | 102 | -8.08% (inactive) | -3.65% (inactive) |
| COc1ccc(C2(C(=O)Nc3c(C)n(C)n(-c4ccccc4)c3=O)CCCC2)cc1OC | 94 | 91.5% (inactive) | 94% (inactive) | 98.5% (inactive) | 106% (inactive) | 21.9% (inactive) | 84.1 | 106 | -2.4% (inactive) | 1.43% (inactive) |
| N#CC1=C(N)N(c2ccccc2)C(c2ccco2)C1(C#N)C#N (stereo not given) | 95.5 | 99.5% (inactive) | 95.5% (inactive) | 102% (inactive) | 85.5% (inactive) | -0.88% (inactive) | 86.4 | 85.5 | -6.53% (inactive) | -2.54% (inactive) |
| CCN1CCCC1CNCc1ccc(Cl)cc1Cl (stereo not given) | 92.5 | 116% (inactive) | 92.5% (inactive) | 111% (inactive) | 104% (inactive) | 9.34% (inactive) | 94.4 | 104 | 0.95% (inactive) | 6.83% (inactive) |
